# From PubChem BioAssay
# NOD2 RIPK2 PPI – inhibitors of human NOD2-RIPK2 interaction. 0.38% of 360,000 active. O43353. AID 624267. inhibition, % at 4.98 µM. CHO BLA complementation NOD2-RIPK2, CCF4 ratio; in the data active means inhibition above about 21%;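 further: 0% = vehicle only and 100% = reference blocker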
# TLR4-MyD88 BLA – TLR4-MyD88 interaction inhibition in cells | O00206+Q99836 | HeLa CL3-4 TLR4/MyD88 BLA complementation, FRET ratio | inhibition, % at 8.4 µM | 0.18% of 200,000 active; in the data active means inhibition above about 25%;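 further: 0% = vehicle and 100% = reference inhibitor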
# MC4R ag barr – human MC4R agonism via beta-arrestin; P32245; U2OS MC4R beta-arrestin complementation, luminescence; percent of melanotan II response, DMSO zero; 0.98% of 360,000 active; activation, % at 8.9 µM; AID 540308;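 active means activation above a per-plate cutoff, the mean activation of sample wells on that plate plus 3 SD, cut at about 8% in these data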
# Target sequence (P32245 whole entry, looked up): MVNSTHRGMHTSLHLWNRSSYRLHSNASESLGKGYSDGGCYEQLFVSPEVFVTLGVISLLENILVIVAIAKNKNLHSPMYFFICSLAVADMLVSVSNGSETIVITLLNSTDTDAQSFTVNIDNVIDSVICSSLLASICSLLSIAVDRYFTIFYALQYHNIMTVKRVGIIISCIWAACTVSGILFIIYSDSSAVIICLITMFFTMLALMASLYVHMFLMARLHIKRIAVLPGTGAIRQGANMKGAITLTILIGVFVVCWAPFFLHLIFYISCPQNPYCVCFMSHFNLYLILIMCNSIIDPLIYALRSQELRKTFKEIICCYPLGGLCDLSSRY
# MC4R antag cAMP – blocks human MC4R cAMP signaling. P32245. 0.48% of 360,000 active. AID 540295. inhibition, % at 6.5 µM. MC4R-expressing cells, MTII-stimulated cAMP, LANCE TR-FRET;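 active means inhibition above its plate's cutoff, the mean of tested wells on that plate plus 3 SD, cut at about 29% in these data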;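 further: 0% = Melanotan II alone and 100% = Melanotan II plus saturating MCL0020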
#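 Material: human MC4R-expressing U2OS cells. Probe or stimulus: Melanotan II challenge. Dosing: 6.5 µM single dose. Times: 30-min compound, 1-h challenge, 1-h detection, room temperature. Technique: TR-FRET with Eu-cAMP and labeled anti-cAMP, 671 nm. Replication: singlicate.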
# TLR9-MyD88 inh – inhibitors of human TLR9-MyD88 binding. Q9NR96+Q99836. CHO BLA complementation TLR9-MyD88, CCF4 FRET ratio. inhibition, % at 4.98 µM. 0.21% of 340,000 active. AID 504734;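 active means inhibition above the mean over all tested compounds plus 3 SD, cut at about 21% in these data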;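 further: 0% = DMSO only wells and 100% = clavulanate BLA inhibitor control wells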
# * marks the source's active call; other numbers are inactive results; / = no result given. Rows were chosen to be rich in hits. Some 1.8% of all compounds tested hit in one or more screens of this group.
SMILES,NOD2 RIPK2 PPI,TLR4-MyD88 BLA,MC4R ag barr,MC4R antag cAMP,TLR9-MyD88 inh
COc1ccc(N2CCN(C(=O)c3ccc(Cl)c(S(=O)(=O)N4CCOCC4)c3)CC2)cc1,-2.6,/,0.3,7.6,0.3
Cc1ccc2c(cnn2C(=O)CCCC(=O)NCc2ccc(Cl)cc2)c1,-3.5,/,8.6*,-6.2,-3.4
COc1ccc(CCCNC(=O)C2(C)Cc3c(-c4cccc(C(N)=O)c4)ccnc3O2)cc1 (centres undefined),8.9,/,-0.7,-5.8,/
Cc1ccc(C)c(N2CCN(C(=O)CCCOc3cc(=O)n(C)c4ccccc34)CC2)c1,11.8,-2.9,11.7*,4.2,-7.1
COCC(=O)Nc1nc2n(n1)C(c1ccc(OC)cc1)CC(c1ccc(OC)cc1)N2 (centres undefined),-0.9,7.3,-1.1,7.6,-4.2
CCOC(=O)C1=C(O)/C(=C/c2cc(OC)c(OC)c(OC)c2)SC1=Nc1ccc(OC)cc1,-1.3,-3.4,8.3*,-7.5,-2.3
O=C(COC(=O)/C=C/c1ccc(F)cc1)Nc1ccc2[nH]c(=O)[nH]c2c1,-4.8,/,0.9,8.0,-8.4
Cc1ccc(Cn2c(=O)c3ccccc3n3nc(C)cc23)cc1,-0.3,-5.0,8.2*,-0.3,1.1
Cc1ccc2nc(-c3ccc(NC(=S)NCCC(C)C)cc3)sc2c1,-1.0,-2.1,-1.2,0.9,-1.2
C#CCOCCOCCOCCNc1nc(N2CCN(C(=O)CCCCCCCCCCNC(=O)[C@H]([C@@H](C)CC)n3cc(CCCCN=C(N)N)nn3)CC2)nc(N2CCN(C(=O)CCCCCCCCCCNC(=O)[C@H](CO)n3cc(CCCCCN)nn3)CC2)n1,30.8*,/,-0.9,32.5*,35.4*
Cc1cccc(OCC(=O)Nc2nc3ccc([N+](=O)[O-])cc3s2)c1C,-4.0,11.8,9.1*,17.5,1.6
CC(=O)Nc1ccc(NC(=O)CN(c2ccc(C34CC5CC(CC(C5)C3)C4)cc2)S(C)(=O)=O)cc1,1.6,-10.8,11.4*,9.5,-3.2
Cc1ccc(-n2sc3ccccc3c2=O)cc1S(=O)(=O)N1CCCCC1,17.6,1.4,-4.3,53.3*,6.2
CC(C)=CCC/C(C)=C/Cc1c(O)ccc(C(=O)/C=C/c2ccc(O)cc2)c1O,-0.7,-1.6,8.6*,6.9,-3.1
Cc1c(Cl)cccc1NC(=O)c1cc(-c2ccccc2O)n[nH]1,3.0,8.1,9.3*,-5.0,-13.4
Cc1cc(NC(=O)CCS(=O)(=O)c2nc(-c3ccccc3)cc(C(F)(F)F)n2)no1,23.4*,/,-4.1,24.6,10.8
COc1ccc(C(=O)O/N=C(\N)c2ccccc2)cc1,-1.4,/,-0.2,11.8,-9.2
Cc1ccc(C(=O)NCC(=O)NCCc2ccc(S(N)(=O)=O)cc2)s1,3.5,/,1.7,13.2,6.6
COc1ccc(C(=O)OCC(=O)Nc2ccc(Cl)cn2)cc1,-10.1,-2.7,8.8*,3.5,-1.7
N#Cc1cccc2c1-c1ccccc1/C2=N/NC(N)=S,6.2,/,17.1*,-47.3,-5.1
CC(C)C[C@H](NC(=O)c1nc[nH]c1C(=O)NCC(=O)OC(C)(C)C)C(=O)OCc1ccccc1,-7.4,/,9.4*,19.1,-8.0
CCc1ccc2nc(N(CCCN(C)C)C(=O)c3ccc(S(=O)(=O)N(C)C4CCCCC4)cc3)sc2c1,6.2,/,12.5*,11.0,-1.1
CCN(CC)C(=O)c1cccc(-c2csc(C(O)(c3ccccc3)C(F)(F)F)n2)c1 (centres undefined),-1.2,/,1.7,9.0,/
CCOc1cc(/C=C(/C#N)c2nc3ccccc3[nH]2)ccc1Oc1ccc([N+](=O)[O-])cn1,8.9,10.8,3.0,-4.9,-10.1
CN(C)C(=O)c1cccc(-c2cnc3c(NC=O)cc(-c4ccccc4N(C)C)cn23)c1,-0.7,/,9.2*,-33.3,/
SMILES,NOD2 RIPK2 PPI,TLR4-MyD88 BLA,MC4R ag barr,MC4R antag cAMP,TLR9-MyD88 inh
CCC1CCCCN1S(=O)(=O)c1ccc(C(=O)Nc2nnc(C3=COCCO3)o2)cc1 (centres undefined),-14.4,/,-3.0,-0.8,-7.8
O=C(Nc1ccc(/C=C/c2nc3ccccc3o2)cc1)c1c(F)cccc1F,9.8,-8.6,8.9*,10.0,0.8
Cc1ccc(N(CC(=O)NCc2ccco2)C(=O)CCC(=O)Nc2nccs2)cc1C,-3.9,/,0.5,18.6,11.0
Cc1cccc(OCCC(=O)Nc2ccc(F)c(Cl)c2)c1,-19.1,-1.4,8.9*,-0.9,2.8
S=c1nc(NCCc2ccccc2Cl)c2ccccc2[nH]1,-9.8,/,12.1*,-1.8,-24.2
CCCOc1ccc2cc(C(=O)NCc3ccccc3)c(=O)oc2c1,-4.5,/,4.5,19.0,5.2
Cc1cccc(NC(=O)C2CCN(S(=O)(=O)c3c(C)noc3C)CC2)c1,0.6,/,-0.9,5.8,4.3
Cc1nc2sc(C(=O)Nc3ccccc3)c(N)c2c(C)c1[N+](=O)[O-],-8.1,-3.3,9.3*,-9.0,-13.2
CCOC(=O)NN1C(=O)c2ccccc2NC1c1ccc(OC)cc1OC (centres undefined),5.6,-7.5,-1.0,7.7,7.0
CCN1CCc2c(sc(NC(=S)NC(=O)c3ccc(Cl)cc3)c2C(N)=O)C1,10.9,/,1.9,22.4,6.5
O=[N+]([O-])c1ccc(Cl)c(-c2ccc(/C=N/c3c(-c4ccco4)nc4ccccn34)o2)c1,-8.3,16.6,2.1,6.5,-7.4
CC(C)[C@@H]1CC[C@@H](C)C[C@H]1OC(=O)C[n+]1cc(-c2ccc(Cl)cc2)n2c1CCCCC2,-15.1,/,58.7*,3.7,-5.1
Cc1ccc(NC(=O)C(=O)NC(C)C2COc3ccccc3O2)cc1 (centres undefined),-11.8,-14.1,10.9*,-3.2,6.7
O=C(CN1CCN(C(=O)CNC(=O)c2ccc(N3CCCC3=O)cc2)CC1)Nc1cccc(F)c1,-5.8,/,-1.8,1.5,-7.2
O=C1c2ccccc2C(=O)N1c1nccs1,-6.9,/,-0.9,-7.3,1.3
CN(C1CC(C)(C)NC(C)(C)C1)S(=O)(=O)CC12CCC(CC1=O)C2(C)C (centres undefined),2.4,/,0.2,3.3,-7.3
Nc1nonc1-n1nnc(C(=O)N/N=C/c2ccc(Br)cc2)c1-c1ccc2c(c1)OCO2,-1.6,/,8.8*,7.1,-9.4
Cc1ccc(NC(=S)Nc2ccc3nc(-c4ccccn4)c(-c4ccccn4)nc3c2)cc1C,31.8*,0.6,0.6,3.7,14.2
O=C(NCCc1ccc(Cl)cc1)C1CCC(CNc2nc(=S)[nH]c3ccccc23)CC1 (centres undefined),-3.4,-4.0,16.5*,6.8,-0.5
C#CCn1c(=NC(=O)c2ccc(S(=O)(=O)N3CCc4ccccc4C3)cc2)sc2cc(S(N)(=O)=O)ccc21,-2.5,-6.5,9.2*,-4.8,-3.3
O=C(NCc1cccnc1)C(=O)Nc1nccs1,/,1.7,/,/,/
